Laboratory results taken from ChEMBL document CHEMBL4689842, “EUbOPEN Chemogenomics Library wave 1” (2021).

Test system: HEK-293T
Assay: Multiplex assay against HEK293T;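 on Population Tubulin-Different-Phenotype (%): share of the cells with healthy nuclei that show this phenotype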
Format: toxicity, cell-based
Details: human
Method in brief: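 Cells were classed with CellPathfinder machine-learning gating, first as Hoechst high-intensity objects or normal cells, then (normal cells) as healthy, pyknosed or fragmented nuclei, and finally (pyknosed cells) as mitotic or apoptotic. Staining of live cells at seeding used Hoechst33342, BioTracker Green Microtubule Cytoskeleton Dye, MitoTracker Red and Annexin V Alexa Fluor 680, with imaging on a CQ1 microscope at 37°C and 5% CO2 after compound addition. Tubulin, mitochondrial-mass and membrane-permeability phenotypes are per cents of healthy-nucleus cells.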

[1] = 12 h, 1 µM, compound concentration 1 uM, replicate 1
[2] = 12 h, 1 µM, compound concentration 1 uM, replicate 2
[3] = 12 h, 10 µM, compound concentration 10 uM, replicate 1
[4] = 12 h, 10 µM, compound concentration 10 uM, replicate 2
[5] = 24 h, 1 µM, compound concentration 1 uM, replicate 1
[6] = 24 h, 1 µM, compound concentration 1 uM, replicate 2
[7] = 24 h, 10 µM, compound concentration 10 uM, replicate 1
[8] = 24 h, 10 µM, compound concentration 10 uM, replicate 2

SMILES: C=CC(=O)Nc1cccc(Oc2nc(Nc3ccc(N4CCN(C)CC4)cc3OC)ncc2Cl)c1
- Population Apoptotic (%) [1]: 22%
- Population Fragmented Nuclei (%) [1]: 21%
- Population Healthy Nuclei (%) [1]: 27%
- Population Hoechst High Intensity Objects (%) [1]: 18%
- Population Membrane Permeable-Phenotype (%) [1]: 13%
- Population Mitochondria Different-Phenotype (%) [1]: 25%
- Population Mitotic Cells (%) [1]: 77%
- Population Normal (%) [1]: 81%
- Population Pyknosed Nuclei (%) [1]: 50%
- Population Tubulin-Different-Phenotype (%) [1]: 77%
- Total Cell Count [1]: 425
- Population Apoptotic (%) [2]: 11%
- Population Fragmented Nuclei (%) [2]: 4%
- Population Healthy Nuclei (%) [2]: 70%
- Population Hoechst High Intensity Objects (%) [2]: 7%
- Population Membrane Permeable-Phenotype (%) [2]: 11%
- Population Mitochondria Different-Phenotype (%) [2]: 54%
- Population Mitotic Cells (%) [2]: 88%
- Population Normal (%) [2]: 92%
- Population Pyknosed Nuclei (%) [2]: 25%
- Population Tubulin-Different-Phenotype (%) [2]: 98%
- Total Cell Count [2]: 1025
- Population Apoptotic (%) [3]: 16%
- Population Fragmented Nuclei (%) [3]: 10%
- Population Healthy Nuclei (%) [3]: 70%
- Population Hoechst High Intensity Objects (%) [3]: 12%
- Population Membrane Permeable-Phenotype (%) [3]: 3%
- Population Mitochondria Different-Phenotype (%) [3]: 8%
- Population Mitotic Cells (%) [3]: 83%
- Population Normal (%) [3]: 87%
- Population Pyknosed Nuclei (%) [3]: 18%
- Population Tubulin-Different-Phenotype (%) [3]: 18%
- Total Cell Count [3]: 722
- Population Apoptotic (%) [4]: 8%
- Population Fragmented Nuclei (%) [4]: 7%
- Population Healthy Nuclei (%) [4]: 86%
- Population Hoechst High Intensity Objects (%) [4]: 3%
- Population Membrane Permeable-Phenotype (%) [4]: 4%
- Population Mitochondria Different-Phenotype (%) [4]: 15%
- Population Mitotic Cells (%) [4]: 91%
- Population Normal (%) [4]: 96%
- Population Pyknosed Nuclei (%) [4]: 6%
- Population Tubulin-Different-Phenotype (%) [4]: 16%
- Total Cell Count [4]: 1384
- Population Apoptotic (%) [5]: 36%
- Population Fragmented Nuclei (%) [5]: 23%
- Population Healthy Nuclei (%) [5]: 33%
- Population Hoechst High Intensity Objects (%) [5]: 16%
- Population Membrane Permeable-Phenotype (%) [5]: 10%
- Population Mitochondria Different-Phenotype (%) [5]: 49%
- Population Mitotic Cells (%) [5]: 63%
- Population Normal (%) [5]: 83%
- Population Pyknosed Nuclei (%) [5]: 43%
- Population Tubulin-Different-Phenotype (%) [5]: 78%
- Total Cell Count [5]: 379
- Population Apoptotic (%) [6]: 13%
- Population Fragmented Nuclei (%) [6]: 8%
- Population Healthy Nuclei (%) [6]: 76%
- Population Hoechst High Intensity Objects (%) [6]: 7%
- Population Mitochondria Different-Phenotype (%) [6]: 36%
- Population Mitotic Cells (%) [6]: 86%
- Population Normal (%) [6]: 92%
- Population Pyknosed Nuclei (%) [6]: 14%
- Population Tubulin-Different-Phenotype (%) [6]: 89%
- Total Cell Count [6]: 1188
- Population Apoptotic (%) [7]: 8%
- Population Fragmented Nuclei (%) [7]: 11%
- Population Healthy Nuclei (%) [7]: 79%
- Population Hoechst High Intensity Objects (%) [7]: 8%
- Population Membrane Permeable-Phenotype (%) [7]: 11%
- Population Mitochondria Different-Phenotype (%) [7]: 5%
- Population Mitotic Cells (%) [7]: 92%
- Population Normal (%) [7]: 91%
- Population Pyknosed Nuclei (%) [7]: 8%
- Population Tubulin-Different-Phenotype (%) [7]: 23%
- Total Cell Count [7]: 923
- Population Apoptotic (%) [8]: 2%
- Population Fragmented Nuclei (%) [8]: 18%
- Population Healthy Nuclei (%) [8]: 78%
- Population Hoechst High Intensity Objects (%) [8]: 2%
- Population Membrane Permeable-Phenotype (%) [8]: 7%
- Population Mitochondria Different-Phenotype (%) [8]: 2%
- Population Mitotic Cells (%) [8]: 97%
- Population Normal (%) [8]: 97%
- Population Pyknosed Nuclei (%) [8]: 3%
- Population Tubulin-Different-Phenotype (%) [8]: 12%
- Total Cell Count [8]: 2281

SMILES: C=CC(=O)Nc1ccc2[nH]c(=O)n(C3CCN(Cc4ccc(-c5nc6cc[nH]c(=O)c6cc5-c5ccccc5)cc4)CC3)c2c1 [Borussertib]
- Population Apoptotic (%) [1]: 18%
- Population Fragmented Nuclei (%) [1]: 16%
- Population Healthy Nuclei (%) [1]: 66%
- Population Hoechst High Intensity Objects (%) [1]: 13%
- Population Membrane Permeable-Phenotype (%) [1]: 5%
- Population Mitochondria Different-Phenotype (%) [1]: 5%
- Population Mitotic Cells (%) [1]: 81%
- Population Normal (%) [1]: 86%
- Population Pyknosed Nuclei (%) [1]: 17%
- Population Tubulin-Different-Phenotype (%) [1]: 5%
- Total Cell Count [1]: 656
- Population Apoptotic (%) [2]: 14%
- Population Fragmented Nuclei (%) [2]: 7%
- Population Healthy Nuclei (%) [2]: 86%
- Population Hoechst High Intensity Objects (%) [2]: 3%
- Population Membrane Permeable-Phenotype (%) [2]: 3%
- Population Mitochondria Different-Phenotype (%) [2]: 12%
- Population Mitotic Cells (%) [2]: 85%
- Population Normal (%) [2]: 96%
- Population Pyknosed Nuclei (%) [2]: 5%
- Population Tubulin-Different-Phenotype (%) [2]: 12%
- Total Cell Count [2]: 1375
- Population Apoptotic (%) [3]: 24%
- Population Fragmented Nuclei (%) [3]: 17%
- Population Healthy Nuclei (%) [3]: 48%
- Population Hoechst High Intensity Objects (%) [3]: 13%
- Population Membrane Permeable-Phenotype (%) [3]: 9%
- Population Mitochondria Different-Phenotype (%) [3]: 25%
- Population Mitotic Cells (%) [3]: 75%
- Population Normal (%) [3]: 86%
- Population Pyknosed Nuclei (%) [3]: 33%
- Population Tubulin-Different-Phenotype (%) [3]: 44%
- Total Cell Count [3]: 585
- Population Apoptotic (%) [4]: 17%
- Population Fragmented Nuclei (%) [4]: 4%
- Population Healthy Nuclei (%) [4]: 84%
- Population Hoechst High Intensity Objects (%) [4]: 4%
- Population Membrane Permeable-Phenotype (%) [4]: 12%
- Population Mitochondria Different-Phenotype (%) [4]: 43%
- Population Mitotic Cells (%) [4]: 82%
- Population Normal (%) [4]: 95%
- Population Pyknosed Nuclei (%) [4]: 11%
- Population Tubulin-Different-Phenotype (%) [4]: 82%
- Total Cell Count [4]: 1080
- Population Apoptotic (%) [5]: 15%
- Population Fragmented Nuclei (%) [5]: 14%
- Population Healthy Nuclei (%) [5]: 75%
- Population Hoechst High Intensity Objects (%) [5]: 11%
- Population Membrane Permeable-Phenotype (%) [5]: 8%
- Population Mitochondria Different-Phenotype (%) [5]: 3%
- Population Mitotic Cells (%) [5]: 84%
- Population Normal (%) [5]: 88%
- Population Pyknosed Nuclei (%) [5]: 9%
- Population Tubulin-Different-Phenotype (%) [5]: 10%
- Total Cell Count [5]: 716
- Population Apoptotic (%) [6]: 11%
- Population Fragmented Nuclei (%) [6]: 19%
- Population Healthy Nuclei (%) [6]: 77%
- Population Hoechst High Intensity Objects (%) [6]: 4%
- Population Membrane Permeable-Phenotype (%) [6]: 9%
- Population Mitochondria Different-Phenotype (%) [6]: 4%
- Population Mitotic Cells (%) [6]: 88%
- Population Normal (%) [6]: 95%
- Population Pyknosed Nuclei (%) [6]: 3%
- Population Tubulin-Different-Phenotype (%) [6]: 19%
- Total Cell Count [6]: 2108
- Population Apoptotic (%) [7]: 34%
- Population Fragmented Nuclei (%) [7]: 15%
- Population Healthy Nuclei (%) [7]: 60%
- Population Hoechst High Intensity Objects (%) [7]: 16%
- Population Membrane Permeable-Phenotype (%) [7]: 8%
- Population Mitochondria Different-Phenotype (%) [7]: 33%
- Population Mitotic Cells (%) [7]: 65%
- Population Normal (%) [7]: 83%
- Population Pyknosed Nuclei (%) [7]: 23%
- Population Tubulin-Different-Phenotype (%) [7]: 68%
- Total Cell Count [7]: 518
- Population Apoptotic (%) [8]: 16%
- Population Fragmented Nuclei (%) [8]: 8%
- Population Healthy Nuclei (%) [8]: 83%
- Population Hoechst High Intensity Objects (%) [8]: 9%
- Population Membrane Permeable-Phenotype (%) [8]: 9%
- Population Mitochondria Different-Phenotype (%) [8]: 43%
- Population Mitotic Cells (%) [8]: 83%
- Population Normal (%) [8]: 90%
- Population Pyknosed Nuclei (%) [8]: 8%
- Population Tubulin-Different-Phenotype (%) [8]: 90%
- Total Cell Count [8]: 1115
